From PubChem
ABHD4 inh: ABHD4 inhibitors, primary screen, biochemical, fluorescence polarization, mouse; purified mABHD4, FP-Rh probe fluorescence polarization; inhibition, % at 8.92 µM; 0.54% of 370,000 active; AID 720543, 2013;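 active means inhibition exceeding the mean over every tested compound plus 3 SD, cut at about 30% in these data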
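Material: mouse ABHD4 enzyme, wild type; Benchmarks: S159A mutant high control, sample median low control; Buffer or medium: HEPES pH 7.0, NaCl, Pluronic buffer; Signal: fluorescence polarization; Read-out: percent inhibition of probe binding, normalized to plate controls; Timing: pre-incubation 45 min, probe exposure 60 min, at 25 °C; Dosing: 8.92 µM, single dose.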
TCR CD3 inh: inhibitors of human TCR-CD3 interaction, primary screen, biochemical, fluorescence, TAMRA-labeled TCR probe | inhibition, % at 9.4 µM | 0.37% of 360,000 active | AID 651800, 2012; in the data active means inhibition above about 19%;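 further: recombinant mutant TCR 2C K166C tagged with TAMRA read by polarization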
PRMT1 inh: PRMT1 methyltransferase inhibitors, primary screen, biochemical, fluorescence polarization | AID 652257, 2013 | 1.3% of 370,000 active | recombinant PRMT1, activity-based probe fluorescence polarization | Protein arginine N-methyltransferase 1 (Homo sapiens), Q99873 | inhibition, % at 2.79 µM;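 active means inhibition above about 21% made by adding two undisclosed values, limit read from the data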
Target sequence (Q99873 whole entry, looked up): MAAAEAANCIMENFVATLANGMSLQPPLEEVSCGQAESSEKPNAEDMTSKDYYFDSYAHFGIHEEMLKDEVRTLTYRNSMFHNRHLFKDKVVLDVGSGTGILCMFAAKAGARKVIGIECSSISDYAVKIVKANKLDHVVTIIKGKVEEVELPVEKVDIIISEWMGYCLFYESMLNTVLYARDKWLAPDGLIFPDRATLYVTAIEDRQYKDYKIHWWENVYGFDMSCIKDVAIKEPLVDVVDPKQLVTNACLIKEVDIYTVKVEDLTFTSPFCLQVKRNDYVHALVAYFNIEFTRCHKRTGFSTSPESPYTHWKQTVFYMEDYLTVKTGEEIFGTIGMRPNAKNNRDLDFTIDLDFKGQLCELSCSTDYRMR
HTRA1 inhibitor: HTRA1 serine protease inhibitors, primary screen, biochemical, fluorescence polarization, HTS. Q92743. recombinant HTRA1, FP-rhodamine activity-based probe. inhibition, % at 5.96 µM. 0.5% of 340,000 active. AID 504803, 2011; in the data active means inhibition above about 36%
SIAE inh: human SIAE inhibitors, primary screen, biochemical, fluorescence polarization, FP-Rh probe, 1536-well HTS | AID 1053197, 2014 | SIAE FP-Rh probe binding | 0.69% of 370,000 active | inhibition, % at 9.66 µM;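 active means inhibition above a cutoff: mean of compounds within the control limits plus 3 SD of those, cut at about 17% in these data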
PRMT1 confirm: PRMT1 methyltransferase inhibitors, confirmation, biochemical, fluorescence polarization, triplicate; shares compounds with PRMT1 inh; recombinant His-PRMT1, activity-based probe fluorescence polarization; inhibition, % at 2.79 µM; 42% of 3,300 active; AID 687036, 2013;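 active means mean inhibition across replicates above the hit cutoff derived for the earlier primary screen, cut at about 22% in these data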
ABHD4 confirm: ABHD4 inhibitors, retest, confirmation, biochemical, fluorescence polarization, mouse | shares compounds with ABHD4 inh | purified mABHD4, FP-Rh probe fluorescence polarization | inhibition, % at 8.92 µM | 55% of 1,800 active | AID 720658, 2013;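 active means mean inhibition across replicates above the hit cutoff set in the primary screen, cut at about 30% in these data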
SIAE inh conf: human SIAE inhibitors, retest, confirmation, biochemical, fluorescence polarization, FP-Rh probe, triplicate | 13% of 2,300 active | inhibition, % at 9.66 µM | shares compounds with SIAE inh | SIAE FP-Rh activity-based probe | AID 1117263, 2014;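 active means mean inhibition of the replicates above the hit cutoff set in the primary screen, cut at about 17% in these data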;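 further: inhibitors lower polarization as more probe stays unbound to SIAE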
Numbers stand for hits. Rows were chosen to be rich in hits. Some 2.7% of all compounds tested hit in one or more screens of this group.

For CCN1/C(=C/C=C/C2=[N+](CC)c3ccccc3C2(C)C)C(C)(C)c2ccccc21 the results were ABHD4 inh active, TCR CD3 inh inactive, PRMT1 inh 156, HTRA1 inhibitor inactive, SIAE inh active, PRMT1 confirm 131, ABHD4 confirm active and SIAE inh conf active.
`O=C1CC(=O)N(Cc2ccccc2)C(=S)N1` gave ABHD4 inh inactive, TCR CD3 inh inactive, PRMT1 inh 32, HTRA1 inhibitor inactive, SIAE inh inactive and PRMT1 confirm inactive.
Screening CCOC(=O)[C@]12Cc3cc(C)ccc3[C@H]1N(C1CCCCC1)C(=O)c1ccccc12 returned ABHD4 inh inactive, TCR CD3 inh inactive, PRMT1 inh inactive and SIAE inh inactive.
Cc1cc(N2CCNC[C@H]2C)ccc1N1CC[C@H](O)C1 was read as ABHD4 inh inactive, TCR CD3 inh inactive, PRMT1 inh 41, SIAE inh inactive and PRMT1 confirm inactive.
Screening Cc1nn(Cc2ccccc2)c(Cl)c1C(=O)NC1CCCc2ccccc21 (stereo not given) returned ABHD4 inh inactive, TCR CD3 inh inactive, PRMT1 inh inactive, HTRA1 inhibitor inactive and SIAE inh inactive.
Screening Cc1ccc(N2C(=O)NC(=O)/C(=C\C=C\c3ccco3)C2=O)cc1C returned ABHD4 inh inactive, TCR CD3 inh inactive, PRMT1 inh inactive, HTRA1 inhibitor inactive and SIAE inh inactive.
N#CC1c2ccccc2-n2nncc2CN1S(=O)(=O)c1ccccc1 (stereo not given) was read as ABHD4 inh inactive, TCR CD3 inh inactive, PRMT1 inh inactive, HTRA1 inhibitor inactive and SIAE inh inactive.
COC(=O)C1=C(c2ccc(OCc3ccccc3)cc2)C[C@@H]2CC[C@H]1N2C(=O)NCc1ccc2c(c1)OCO2 was read as ABHD4 inh 51, TCR CD3 inh inactive, PRMT1 inh inactive, HTRA1 inhibitor inactive, SIAE inh inactive and ABHD4 confirm 33.
Screening COc1ccc(CCNC(C)CCc2ccc(OC)cc2)cc1 (stereo not given) returned ABHD4 inh inactive, TCR CD3 inh inactive, PRMT1 inh inactive, HTRA1 inhibitor inactive and SIAE inh inactive.
`COC(=O)C1=C(c2ccc(OCc3ccccc3)cc2)C[C@@H]2CC[C@H]1N2C(=O)NCc1ccc(OC)cc1` gave ABHD4 inh 41, TCR CD3 inh inactive, PRMT1 inh inactive, HTRA1 inhibitor inactive, SIAE inh inactive and ABHD4 confirm 43.
Screening COC(=O)C1=C(c2cccc(OCc3ccccc3)c2)C[C@@H]2CC[C@H]1N2C(=O)NCc1ccc(OC)cc1 returned ABHD4 inh inactive, TCR CD3 inh inactive, PRMT1 inh inactive, HTRA1 inhibitor inactive and SIAE inh inactive.
Screening C[C@]12CC[C@@H]3c4ccc(O)c(O)c4CC[C@H]3[C@@H]1CC[C@@H]2O returned ABHD4 inh 30, TCR CD3 inh inactive, PRMT1 inh 35, HTRA1 inhibitor inactive, SIAE inh inactive and ABHD4 confirm inactive.
Cc1ccc(S(=O)(=O)Oc2ccccc2C=C2C(=O)N(C)C(=O)N(C)C2=O)cc1 was read as ABHD4 inh inactive, TCR CD3 inh inactive, PRMT1 inh 30, HTRA1 inhibitor inactive, SIAE inh inactive and PRMT1 confirm inactive.
Cc1cc(C=C2C(=O)N(C)C(=O)N(C)C2=O)c(C)n1-c1ccccc1 was read as ABHD4 inh inactive, TCR CD3 inh inactive, PRMT1 inh inactive, HTRA1 inhibitor inactive and SIAE inh inactive.
`COC(=O)C1=C(c2ccc(OCc3ccccc3)cc2)C[C@@H]2CC[C@H]1N2C(=O)NCc1ccc(C(C)(C)C)cc1` gave ABHD4 inh 33, TCR CD3 inh inactive, PRMT1 inh inactive, HTRA1 inhibitor inactive, SIAE inh inactive and ABHD4 confirm 50.
CNc1ccc2oc(C[C@H]3O[C@@]4(CC[C@H]3C)O[C@H]([C@H](C)C(=O)c3ccc[nH]3)[C@H](C)C[C@H]4C)nc2c1C(=O)O was read as ABHD4 inh 30, TCR CD3 inh inactive, PRMT1 inh 26, HTRA1 inhibitor inactive, SIAE inh inactive and ABHD4 confirm inactive.
For O=C1NC(=O)N(Cc2ccccc2)C(=O)/C1=C/N1CCCc2ccccc21 the results were ABHD4 inh inactive, TCR CD3 inh inactive, PRMT1 inh 28, HTRA1 inhibitor inactive, SIAE inh inactive and PRMT1 confirm inactive.
For CSc1ncc(/C=C2/C(=O)NC(=O)N(C3CCCCC3)C2=O)cn1 the results were ABHD4 inh inactive, TCR CD3 inh inactive, PRMT1 inh 26, HTRA1 inhibitor inactive, SIAE inh inactive and PRMT1 confirm inactive.
C=C1C(=O)O[C@@H]2C[C@@H](C)[C@@H]3C=CC(=O)[C@@]3(C)[C@@H](OC(=O)CC(=O)O[C@H]3[C@@H]4C(=C)C(=O)O[C@@H]4C[C@@H](C)[C@@H]4C=CC(=O)[C@]43C)[C@H]12 was read as ABHD4 inh inactive, TCR CD3 inh inactive, PRMT1 inh 29, HTRA1 inhibitor inactive, SIAE inh inactive and PRMT1 confirm 26.
`O=c1[nH]c2ccccc2n1C1CCN(C(c2ccccc2OC(F)(F)F)c2nnnn2Cc2ccccc2)CC1` (stereo not given) gave ABHD4 inh inactive, TCR CD3 inh inactive, PRMT1 inh inactive and SIAE inh inactive.
COC(=O)C1=C(c2ccc(OCc3ccccc3)cc2)C[C@@H]2CC[C@H]1N2C(=O)NCc1cccc(OC)c1 was read as ABHD4 inh 31, TCR CD3 inh inactive, PRMT1 inh inactive, HTRA1 inhibitor inactive, SIAE inh inactive and ABHD4 confirm 35.
COC(=O)C1=C(c2ccc(OCc3ccccc3)cc2)C[C@@H]2CC[C@H]1N2C(=O)NCc1ccccc1 was read as ABHD4 inh inactive, TCR CD3 inh inactive, PRMT1 inh inactive, HTRA1 inhibitor inactive and SIAE inh inactive.
For O=C1NC(=O)N(Cc2ccccc2)C(=O)/C1=C/c1cnc(-c2ccccc2)nc1 the results were ABHD4 inh inactive, TCR CD3 inh inactive, PRMT1 inh inactive, HTRA1 inhibitor inactive and SIAE inh inactive.
